{
  "source": "ChEMBL document CHEMBL2434859",
  "about": "“Targeting botulinum A cellular toxicity: a prodrug approach” (J Med Chem, 2013)",
  "key": {"[1]": {"assay": "Half life in culture media at 10 to 100 uM by LC/MS analysis", "assay_type": "physicochemical", "details": "for t1/2: 100 µM", "summary_of_the_method": "(§1)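 Compound at 10–100 μM (1% DMSO) was held in PBS pH 7.4 or neurobasal medium. Aliquots were taken at timed intervals; medium samples were quenched in cold acetonitrile. A deuterated internal standard (1 μM) was added, and samples were read by LC/MS (C8, SIM) against calibration curves. Half-life came from an exponential decay fit.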"}, "[2]": {"assay": "Half life in PBS buffer at 10 to 100 uM by LC/MS analysis", "assay_type": "physicochemical", "summary_of_the_method": "as §1"}, "[3]": {"biological_target": "Botulinum neurotoxin type A (Clostridium botulinum (strain Hall / ATCC 3502 / NCTC 13319 / Type A), UniProt P0DPI1)", "sequence (P0DPI1 2-448 limits assumed)": "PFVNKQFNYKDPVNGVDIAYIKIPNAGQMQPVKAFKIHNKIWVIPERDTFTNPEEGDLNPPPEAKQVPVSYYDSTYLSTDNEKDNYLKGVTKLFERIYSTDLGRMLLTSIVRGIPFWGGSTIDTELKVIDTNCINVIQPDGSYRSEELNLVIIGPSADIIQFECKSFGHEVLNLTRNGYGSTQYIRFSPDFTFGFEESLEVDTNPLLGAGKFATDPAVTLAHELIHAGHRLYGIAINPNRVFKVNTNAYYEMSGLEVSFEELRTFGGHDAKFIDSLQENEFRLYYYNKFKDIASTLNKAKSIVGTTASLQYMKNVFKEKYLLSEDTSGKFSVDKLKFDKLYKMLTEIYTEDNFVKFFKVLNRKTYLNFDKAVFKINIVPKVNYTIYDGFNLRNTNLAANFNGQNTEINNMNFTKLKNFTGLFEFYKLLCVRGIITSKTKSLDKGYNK", "assay": "(§2) Inhibition of Clostridium botulinum A Hall BoNT LC/A in human induced pluripotent stem cell-derived neurons assessed as inhibition of intracellular SNAP-25 cleavage after 8 hrs by Western blot analysis", "assay_type": "cell-based, Clostridium botulinum A str. Hall"}, "[4]": {"biological_target": "Botulinum neurotoxin type A (Clostridium botulinum (strain Hall / ATCC 3502 / NCTC 13319 / Type A)) (UniProt P0DPI1)", "sequence (P0DPI1 2-448 limits assumed)": "as above", "assay": "Inhibition of Clostridium botulinum A Hall BoNT LC/A in human induced pluripotent stem cell-derived neurons assessed as inhibition of intracellular SNAP-25 cleavage after 8 hrs by Western blot analysis in presence of 0.01% Tween-80", "assay_type": "cell-based", "details": "Clostridium botulinum A str. Hall"}, "[5]": {"biological_target": "Botulinum neurotoxin type A (Clostridium botulinum (strain Hall / ATCC 3502 / NCTC 13319 / Type A)) (UniProt P0DPI1)", "assay": "as §2", "assay_type": "cell-based", "details": "Clostridium botulinum A str. Hall"}, "[6]": {"biological_target": "Botulinum neurotoxin type A (Clostridium botulinum (strain Hall / ATCC 3502 / NCTC 13319 / Type A)) (UniProt P0DPI1)", "assay": "Inhibition of Clostridium botulinum A Hall BoNT LC/A in human induced pluripotent stem cell-derived neurons assessed as inhibition of intracellular SNAP-25 cleavage at 25 uM after 8 hrs by Western blot analysis relative to control", "assay_type": "cell-based", "details": "Clostridium botulinum A str. Hall"}, "[7]": {"assay": "Cellular uptake in golgi apparatus of mouse Neuro2a cell assessed as release of AMC and 1-adamantylacetohydroxamic acid at 50 uM after 3 hrs by Alexa Fluor 488-conjugated wheat germ agglutinin/TOTO-3 staining-based laser scanning confocal microscopic analysis", "assay_type": "ADME"}, "[8]": {"assay": "Prodrug conversion in mouse Neuro2a cells assessed as release of AMC and 1-adamantylacetohydroxamic acid at 50 uM after 3 hrs by Alexa Fluor 488-conjugated wheat germ agglutinin/TOTO-3 staining-based laser scanning confocal microscopic analysis", "assay_type": "ADME, cell-based", "details": "n2a"}, "[9]": {"assay": "Cytotoxicity against human induced pluripotent stem cell-derived neurons assessed as SNAP-25 level at 25 uM after 8 hrs by Western blot analysis", "details": "induced pluripotent stem cell-derived neuron"}},
  "note": "Calls of active or inactive are those of the source. No cut-off for these calls is given here.",
  "data": [
    {"smiles": "COc1cc(NC(=O)ONC(=O)CC23CC4CC(CC(C4)C2)C3)cc(OC)c1", "values": [
      {"measurement": "t1/2", "setting": "[1]", "value": 1.6, "unit": "h"},
      {"measurement": "t1/2", "setting": "[2]", "value": 1.2, "unit": "h"},
      {"measurement": "EC50", "setting": "[3]; read-out: EC50", "value": "> 100", "unit": "µM"}
    ]},
    {"smiles": "CN(C)C(=O)ONC(=O)CC12CC3CC(CC(C3)C1)C2", "values": [
      {"measurement": "t1/2", "setting": "[1]", "value": 61, "unit": "h"},
      {"measurement": "t1/2", "setting": "[2]", "value": 149, "unit": "h"},
      {"measurement": "EC50", "setting": "[3]; read-out: EC50", "value": "> 100", "unit": "µM"}
    ]},
    {"smiles": "CC1(C)ON=C(CC23CC4CC(CC(C4)C2)C3)O1", "values": [
      {"measurement": "t1/2", "setting": "[1]", "value": 10.2, "unit": "h"},
      {"measurement": "t1/2", "setting": "[2]", "value": 3.3, "unit": "h"},
      {"measurement": "EC50", "setting": "[3]; read-out: EC50", "value": "> 100", "unit": "µM"}
    ]},
    {"smiles": "O=C(CC12CC3CC(CC(C3)C1)C2)NOC(=O)Nc1ccc(F)cc1", "values": [
      {"measurement": "t1/2", "setting": "[1]", "value": 0.62, "unit": "h"},
      {"measurement": "t1/2", "setting": "[2]", "value": 0.9, "unit": "h"},
      {"measurement": "EC50", "setting": "[3]; read-out: EC50", "value": "> 100", "unit": "µM"}
    ]},
    {"smiles": "CC(C)(C)NC(=O)ONC(=O)CC12CC3CC(CC(C3)C1)C2", "values": [
      {"measurement": "t1/2", "setting": "[2]", "value": 72, "unit": "h"},
      {"measurement": "EC50", "setting": "[3]", "value": "ND(toxic)"}
    ]},
    {"smiles": "O=C(CC12CC3CC(CC(C3)C1)C2)NOC(=O)NCc1ccccc1", "values": [
      {"measurement": "t1/2", "setting": "[1]", "value": 14.6, "unit": "h"},
      {"measurement": "t1/2", "setting": "[2]", "value": 17.6, "unit": "h"},
      {"measurement": "inhibition", "setting": "[4]", "value": "Active"},
      {"measurement": "inhibition", "setting": "[5]", "value": "Dose-dependent effect"},
      {"measurement": "EC50", "setting": "[3]; read-out: EC50", "value": 20, "unit": "µM"},
      {"measurement": "inhibition", "setting": "[6]", "value": 50, "unit": "%"}
    ]},
    {"smiles": "CCNC(=O)ONC(=O)CC12CC3CC(CC(C3)C1)C2", "values": [
      {"measurement": "t1/2", "setting": "[1]", "value": 15.1, "unit": "h"},
      {"measurement": "t1/2", "setting": "[2]", "value": 27.6, "unit": "h"},
      {"measurement": "EC50", "setting": "[3]; read-out: EC50", "value": "> 100", "unit": "µM"}
    ]},
    {"smiles": "O=C(CC12CC3CC(CC(C3)C1)C2)NOC(=O)NCc1ccc(F)cc1", "values": [
      {"measurement": "t1/2", "setting": "[1]", "value": 11.5, "unit": "h"},
      {"measurement": "t1/2", "setting": "[2]", "value": 11.5, "unit": "h"},
      {"measurement": "EC50", "setting": "[3]; read-out: EC50", "value": 27, "unit": "µM"}
    ]},
    {"smiles": "COc1ccc(CNC(=O)ONC(=O)CC23CC4CC(CC(C4)C2)C3)cc1", "values": [
      {"measurement": "t1/2", "setting": "[1]", "value": 11.2, "unit": "h"},
      {"measurement": "t1/2", "setting": "[2]", "value": 14, "unit": "h"},
      {"measurement": "EC50", "setting": "[3]; read-out: EC50", "value": 42, "unit": "µM"}
    ]},
    {"smiles": "COc1ccc(NC(=O)ONC(=O)CC23CC4CC(CC(C4)C2)C3)cc1", "values": [
      {"measurement": "t1/2", "setting": "[1]", "value": 0.85, "unit": "h"},
      {"measurement": "t1/2", "setting": "[2]", "value": 1.1, "unit": "h"},
      {"measurement": "EC50", "setting": "[3]; read-out: EC50", "value": "> 100", "unit": "µM"}
    ]},
    {"smiles": "Cc1cc(=O)oc2cc(NC(=O)ONC(=O)CC34CC5CC(CC(C5)C3)C4)ccc12", "values": [
      {"measurement": "Drug uptake", "setting": "[7]", "value": "Active"},
      {"measurement": "Drug metabolism", "setting": "[8]", "value": "Active"},
      {"measurement": "half-life at up to 100 µM", "setting": "[1]; culture media", "value": 4.5, "unit": "h"},
      {"measurement": "inhibition", "setting": "[5]", "value": "Active"}
    ]},
    {"smiles": "O=C(CC12CC3CC(CC(C3)C1)C2)NOC(=O)N1CCOCC1", "values": [
      {"measurement": "t1/2", "setting": "[1]", "value": 33, "unit": "h"},
      {"measurement": "t1/2", "setting": "[2]", "value": 48, "unit": "h"},
      {"measurement": "EC50", "setting": "[3]; read-out: EC50", "value": 37, "unit": "µM"}
    ]},
    {"smiles": "COCCN(CCOC)C(=O)ONC(=O)CC12CC3CC(CC(C3)C1)C2", "values": [
      {"measurement": "t1/2", "setting": "[1]", "value": 48, "unit": "h"},
      {"measurement": "t1/2", "setting": "[2]", "value": 164, "unit": "h"},
      {"measurement": "EC50", "setting": "[3]; read-out: EC50", "value": "> 100", "unit": "µM"}
    ]},
    {"smiles": "O=C(CC12CC3CC(CC(C3)C1)C2)N(O)C(=O)NCc1ccccc1", "values": [
      {"measurement": "Activity", "setting": "[9]", "value": "Toxic"}
    ]},
    {"smiles": "O=C(CC12CC3CC(CC(C3)C1)C2)NOC(=O)Nc1ccccc1", "values": [
      {"measurement": "t1/2", "setting": "[1]", "value": 0.76, "unit": "h"},
      {"measurement": "t1/2", "setting": "[2]", "value": 1.1, "unit": "h"},
      {"measurement": "EC50", "setting": "[3]; read-out: EC50", "value": "> 100", "unit": "µM"}
    ]}
  ]
}
